# Measurements published in ChEMBL document CHEMBL3813698, “Hydrophobic substituents increase the potency of salacinol, a potent α-glucosidase inhibitor from Ayurvedic traditional medicine 'Salacia'” (Bioorg Med Chem, 2016).
# Columns and labels:
# [1] = Inhibition of rat small intestinal maltase using maltose as substrate incubated for 30 mins by glucose-oxidase method
# How it was run: (§1)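 Rat small-intestinal α-glucosidases in 0.1 M maleate buffer (pH 6.0). Test sample dissolved in DMSO, diluted with maleate buffer (10% DMSO in sample solution; 2.5% final). Substrate solution concentrations were maltose 74 mM (maltase), sucrose 74 mM (sucrase) and isomaltose 7.4 mM (isomaltase). Substrate, sample and enzyme were mixed at 37 °C for 30 min, stopped by 2 min boiling, and glucose read by glucose oxidase.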
# [2] = biological target: T1, Sucrase-isomaltase, intestinal (Rattus norvegicus, UniProt P23739); assay: Inhibition of rat small intestinal sucrase using sucrose as substrate incubated for 30 mins by glucose-oxidase method; how it was run: as §1
# [3] = biological target: T1, Sucrase-isomaltase, intestinal; assay: Inhibition of rat small intestinal isomaltase using isomaltose as substrate incubated for 30 mins by glucose-oxidase method; how it was run: as §1
# Maltase-glucoamylase = Maltase-glucoamylase (Homo sapiens, UniProt O43451); assay: Inhibition of human small intestine microsomal maltase using maltose as substrate incubated for 30 mins by glucose-oxidase method
# How it was run: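 Enzyme was human small-intestinal microsome in 0.1 M maleate buffer (pH 6.0), with maltose as substrate. Test sample was dissolved in DMSO and diluted in maleate buffer. Sample, substrate and enzyme were incubated at 37 °C for 30 min, stopped by boiling for 2 min, and glucose measured by the glucose-oxidase method.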
# T1 sequence (P23739 1-1013 limits assumed): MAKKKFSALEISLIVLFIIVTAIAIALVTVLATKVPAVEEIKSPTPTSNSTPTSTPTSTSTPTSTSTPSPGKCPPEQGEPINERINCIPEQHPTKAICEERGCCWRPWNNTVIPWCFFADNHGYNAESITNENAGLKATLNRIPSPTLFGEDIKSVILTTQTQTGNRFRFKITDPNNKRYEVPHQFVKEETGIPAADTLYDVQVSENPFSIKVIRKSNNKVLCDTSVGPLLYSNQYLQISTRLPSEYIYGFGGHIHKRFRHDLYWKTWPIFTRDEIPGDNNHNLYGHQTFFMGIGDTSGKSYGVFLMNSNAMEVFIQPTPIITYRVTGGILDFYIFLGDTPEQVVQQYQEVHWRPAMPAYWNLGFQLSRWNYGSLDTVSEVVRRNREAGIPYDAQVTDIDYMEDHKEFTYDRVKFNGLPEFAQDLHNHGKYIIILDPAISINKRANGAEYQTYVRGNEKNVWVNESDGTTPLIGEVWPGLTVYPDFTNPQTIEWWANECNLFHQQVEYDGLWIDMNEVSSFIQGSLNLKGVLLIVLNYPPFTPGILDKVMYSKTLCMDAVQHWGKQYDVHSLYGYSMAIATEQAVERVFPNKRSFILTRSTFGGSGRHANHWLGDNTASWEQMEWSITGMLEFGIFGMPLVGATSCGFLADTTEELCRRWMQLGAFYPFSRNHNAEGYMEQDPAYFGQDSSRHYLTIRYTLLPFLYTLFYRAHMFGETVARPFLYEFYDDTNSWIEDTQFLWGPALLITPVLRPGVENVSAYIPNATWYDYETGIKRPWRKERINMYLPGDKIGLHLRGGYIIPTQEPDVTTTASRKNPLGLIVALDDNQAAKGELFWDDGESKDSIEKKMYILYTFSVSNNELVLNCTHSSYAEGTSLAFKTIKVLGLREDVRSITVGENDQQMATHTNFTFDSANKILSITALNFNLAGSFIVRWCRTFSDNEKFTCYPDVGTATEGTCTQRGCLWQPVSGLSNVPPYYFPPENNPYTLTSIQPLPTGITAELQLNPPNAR
# T1 sequence (P23739 1014-1841 limits assumed): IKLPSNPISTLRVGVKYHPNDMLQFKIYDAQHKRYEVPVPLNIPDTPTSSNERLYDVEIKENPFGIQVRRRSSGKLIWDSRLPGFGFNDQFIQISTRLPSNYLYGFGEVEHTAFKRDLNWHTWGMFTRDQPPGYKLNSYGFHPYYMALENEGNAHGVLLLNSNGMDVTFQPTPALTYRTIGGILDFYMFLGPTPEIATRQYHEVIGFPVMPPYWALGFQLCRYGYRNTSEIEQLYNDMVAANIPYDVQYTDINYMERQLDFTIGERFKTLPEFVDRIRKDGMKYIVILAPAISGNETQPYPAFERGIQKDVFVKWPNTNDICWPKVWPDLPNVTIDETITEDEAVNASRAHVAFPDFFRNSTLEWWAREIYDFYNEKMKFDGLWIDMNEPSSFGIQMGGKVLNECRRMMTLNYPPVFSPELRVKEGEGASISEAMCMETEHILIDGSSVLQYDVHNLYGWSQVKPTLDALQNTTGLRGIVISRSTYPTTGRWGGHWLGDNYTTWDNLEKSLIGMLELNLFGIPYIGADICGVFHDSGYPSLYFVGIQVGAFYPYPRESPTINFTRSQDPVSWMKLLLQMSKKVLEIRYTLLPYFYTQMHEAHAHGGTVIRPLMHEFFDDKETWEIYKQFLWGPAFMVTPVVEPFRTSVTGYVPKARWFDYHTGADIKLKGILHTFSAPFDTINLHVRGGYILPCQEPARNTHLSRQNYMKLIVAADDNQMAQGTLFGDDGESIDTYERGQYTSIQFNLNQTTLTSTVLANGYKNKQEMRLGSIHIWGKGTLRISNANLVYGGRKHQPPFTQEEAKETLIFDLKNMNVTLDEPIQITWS
# Chain of Maltase-glucoamylase (O43451 whole entry): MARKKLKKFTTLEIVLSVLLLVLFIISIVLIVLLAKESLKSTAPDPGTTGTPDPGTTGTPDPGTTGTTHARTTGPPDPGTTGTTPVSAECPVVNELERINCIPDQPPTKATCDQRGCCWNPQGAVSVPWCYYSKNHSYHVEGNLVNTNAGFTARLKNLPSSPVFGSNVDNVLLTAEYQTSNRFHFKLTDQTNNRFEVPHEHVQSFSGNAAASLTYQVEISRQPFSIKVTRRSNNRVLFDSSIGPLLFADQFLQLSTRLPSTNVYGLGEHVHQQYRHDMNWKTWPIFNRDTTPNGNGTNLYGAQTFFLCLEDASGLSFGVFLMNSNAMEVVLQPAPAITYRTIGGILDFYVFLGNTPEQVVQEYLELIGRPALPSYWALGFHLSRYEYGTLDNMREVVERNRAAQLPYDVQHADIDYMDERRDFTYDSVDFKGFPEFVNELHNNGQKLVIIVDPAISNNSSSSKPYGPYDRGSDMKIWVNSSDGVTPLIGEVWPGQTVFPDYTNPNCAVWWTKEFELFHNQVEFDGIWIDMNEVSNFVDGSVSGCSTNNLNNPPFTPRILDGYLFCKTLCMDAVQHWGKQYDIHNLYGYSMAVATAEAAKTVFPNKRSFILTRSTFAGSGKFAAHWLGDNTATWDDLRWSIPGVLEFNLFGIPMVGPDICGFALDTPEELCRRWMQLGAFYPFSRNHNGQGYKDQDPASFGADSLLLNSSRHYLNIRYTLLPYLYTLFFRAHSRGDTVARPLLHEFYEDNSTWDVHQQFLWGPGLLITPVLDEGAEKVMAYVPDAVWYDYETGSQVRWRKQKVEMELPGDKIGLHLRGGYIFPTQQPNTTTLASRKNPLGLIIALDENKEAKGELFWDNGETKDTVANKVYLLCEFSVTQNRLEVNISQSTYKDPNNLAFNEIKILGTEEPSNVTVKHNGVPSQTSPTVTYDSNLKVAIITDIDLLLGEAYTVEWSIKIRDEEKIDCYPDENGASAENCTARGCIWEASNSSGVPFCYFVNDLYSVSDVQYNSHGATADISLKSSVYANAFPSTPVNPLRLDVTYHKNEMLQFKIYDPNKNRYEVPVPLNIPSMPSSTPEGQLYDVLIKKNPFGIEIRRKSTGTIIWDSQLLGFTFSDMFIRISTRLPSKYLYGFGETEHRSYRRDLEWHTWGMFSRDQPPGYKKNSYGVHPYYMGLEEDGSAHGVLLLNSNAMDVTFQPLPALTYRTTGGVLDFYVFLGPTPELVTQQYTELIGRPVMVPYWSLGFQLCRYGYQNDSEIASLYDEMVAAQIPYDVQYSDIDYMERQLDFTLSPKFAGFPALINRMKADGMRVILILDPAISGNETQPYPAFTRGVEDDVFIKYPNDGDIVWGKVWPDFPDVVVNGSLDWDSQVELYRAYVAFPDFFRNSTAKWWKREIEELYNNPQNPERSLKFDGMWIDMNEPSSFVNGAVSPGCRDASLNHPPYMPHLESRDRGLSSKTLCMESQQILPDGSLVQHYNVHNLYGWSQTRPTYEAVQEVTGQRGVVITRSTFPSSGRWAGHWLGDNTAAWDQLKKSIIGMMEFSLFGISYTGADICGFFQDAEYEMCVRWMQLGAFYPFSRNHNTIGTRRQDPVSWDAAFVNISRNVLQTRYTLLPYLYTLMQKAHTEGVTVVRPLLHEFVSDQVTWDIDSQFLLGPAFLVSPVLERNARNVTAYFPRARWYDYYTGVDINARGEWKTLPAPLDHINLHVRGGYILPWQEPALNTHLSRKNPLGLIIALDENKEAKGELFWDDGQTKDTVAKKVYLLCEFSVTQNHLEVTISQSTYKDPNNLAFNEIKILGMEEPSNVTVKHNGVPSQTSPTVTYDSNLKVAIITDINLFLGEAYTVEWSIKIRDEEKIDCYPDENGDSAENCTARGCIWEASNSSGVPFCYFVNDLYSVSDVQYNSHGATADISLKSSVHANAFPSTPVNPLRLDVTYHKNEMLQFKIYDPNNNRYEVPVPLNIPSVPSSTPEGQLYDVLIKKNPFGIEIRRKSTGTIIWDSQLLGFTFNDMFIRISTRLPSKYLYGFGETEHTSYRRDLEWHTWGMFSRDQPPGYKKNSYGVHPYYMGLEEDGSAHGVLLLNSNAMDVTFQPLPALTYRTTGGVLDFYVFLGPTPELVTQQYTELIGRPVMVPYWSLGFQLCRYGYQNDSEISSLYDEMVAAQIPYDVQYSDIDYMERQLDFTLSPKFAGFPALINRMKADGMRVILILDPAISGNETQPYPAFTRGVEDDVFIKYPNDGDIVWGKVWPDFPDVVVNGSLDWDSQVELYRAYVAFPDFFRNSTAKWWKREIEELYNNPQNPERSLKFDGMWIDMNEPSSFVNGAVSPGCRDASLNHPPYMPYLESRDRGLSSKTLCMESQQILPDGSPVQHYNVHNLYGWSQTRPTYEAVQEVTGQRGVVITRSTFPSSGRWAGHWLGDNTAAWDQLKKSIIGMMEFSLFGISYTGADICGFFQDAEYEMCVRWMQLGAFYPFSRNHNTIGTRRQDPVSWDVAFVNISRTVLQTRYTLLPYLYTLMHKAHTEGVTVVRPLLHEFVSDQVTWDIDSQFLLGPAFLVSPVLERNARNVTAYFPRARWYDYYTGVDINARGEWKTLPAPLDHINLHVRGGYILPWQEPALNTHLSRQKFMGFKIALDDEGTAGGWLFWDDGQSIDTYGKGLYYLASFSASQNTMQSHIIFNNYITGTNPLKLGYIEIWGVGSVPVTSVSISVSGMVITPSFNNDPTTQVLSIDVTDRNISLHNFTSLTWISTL
SMILES,IC50 [1] [nM],IC50 [2] [nM],IC50 [3] [nM],IC50 (Maltase-glucoamylase) [nM]
OC[C@@H]1[C@@H](O)[C@H](O)C[S+]1C[C@@H](O)[C@@H](O)CO (some centres undefined),8000,1300,300,9000
O=S(=O)([O-])O[C@@H](CO)[C@H](O)C[S+]1C[C@@H](O)[C@H](O)[C@H]1CO (some centres undefined),5200,1600,1300,–
CCCCCCCCCCCCCO[C@@H](CO)[C@H](O)C[S+]1C[C@@H](O)[C@H](O)[C@H]1CO (some centres undefined),1040,1300,950,1100
CCCCCO[C@@H](CO)[C@H](O)C[S+]1C[C@@H](O)[C@H](O)[C@H]1CO (some centres undefined),–,500,470,1500
CO[C@@H](CO)[C@H](O)C[S+]1C[C@@H](O)[C@H](O)[C@H]1CO (some centres undefined),5300,460,390,2000
CCCCCCCO[C@@H](CO)[C@H](O)C[S+]1C[C@@H](O)[C@H](O)[C@H]1CO (some centres undefined),800,240,250,640
OCCN1C[C@H](O)[C@@H](O)[C@H](O)[C@H]1CO [MIGLITOL],8200,–,–,–
OCC(CO)N[C@H]1C[C@](O)(CO)[C@@H](O)[C@H](O)[C@H]1O [VOGLIBOSE],–,–,–,1300

# The remaining lines, values ahead:
IC50 [1] [nM],IC50 [2] [nM],IC50 [3] [nM],IC50 (Maltase-glucoamylase) [nM],SMILES
130,42,210,150,O=[N+]([O-])c1ccccc1CO[C@@H](CO)[C@H](O)C[S@@+]1C[C@@H](O)[C@H](O)[C@H]1CO
–,120,270,960,CCO[C@@H](CO)[C@H](O)C[S+]1C[C@@H](O)[C@H](O)[C@H]1CO (some centres undefined)
790,90,340,690,CC(C)CO[C@@H](CO)[C@H](O)C[S+]1C[C@@H](O)[C@H](O)[C@H]1CO (some centres undefined)
300,90,280,470,CC(C)(C)CO[C@@H](CO)[C@H](O)C[S+]1C[C@@H](O)[C@H](O)[C@H]1CO (some centres undefined)
